The source of these data is ChEMBL document CHEMBL4002564, “Design, synthesis and cytotoxicity studies of novel pyrazolo[1, 5-a]pyridine derivatives” (Eur J Med Chem, 2017).

Assay [1] relates to HCT-116. As to the kind of experiment: Antiproliferative activity against human HCT116 cells at 50 uM after 48 hrs by SRB assay. Conditions: HCT-116, 48 h, read-out: GI. In kind it is functional. On the technique in general: In SRB staining, fixed cells bind dye roughly in proportion to their protein.
In assay [2] the test system is HCT-116. The assay can be described thus: Antiproliferative activity against human HCT116 cells at 20 uM after 48 hrs by SRB assay. Type of assay: functional. Conditions: HCT-116, 48 h, read-out: GI. The procedure, abridged: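 Cells kept in RPMI-1640 with 2mM glutamine, 10% FBS, streptomycin and penicillin at 37°C, 5% CO2. Seeded cells grown 24 h, then exposed to compound in complete medium for 48 h. Fixed with cold TCA 1 h at 4°C, stained with 0.4% SRB 30 min, bound dye dissolved in 10mM Tris pH 10.4, OD read at 540 nm. Blank-subtracted percent growth inhibition taken against untreated cells as 100%.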

Assay [3] relates to A549. As to the kind of experiment: Antiproliferative activity against human A549 cells at 50 uM after 48 hrs by SRB assay. In kind it is functional. Conditions: A549, 48 h, read-out: GI.
Assay [4] has as its system MCF7. As to the kind of experiment: Induction of apoptotic bodies formation in human MCF7 cells at 50 nM after 24 hrs by DAPI staining based immunofluorescence microscopy. In kind it is functional, cell-based.
Assay [5] concerns PC-3. As to the kind of experiment: Antiproliferative activity against human PC3 cells at 1 uM after 48 hrs by SRB assay. Type of assay: functional. Particulars: PC-3, 48 h, read-out: GI. A digest of the protocol:
(§1)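 Cells kept in RPMI-1640 with 2 mM glutamine, 10% FBS, penicillin/streptomycin, 37°C, 5% CO2. Seeded and grown 24 h, then test material in complete medium added and incubated 48 h. Fixed with cold TCA 1 h at 4°C, stained with 0.4% SRB in 1% acetic acid for 30 min, dye dissolved in 10 mM Tris pH 10.4, OD read at 540 nm.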

Assay [6] deals with A549. As to the kind of experiment: Antiproliferative activity against human A549 cells at 1 uM after 48 hrs by SRB assay. Type of assay: functional. Particulars: A549, 48 h, read-out: GI. The procedure, abridged: as §1
For assay [7], the system named is PC-3. The assay can be described thus: Antiproliferative activity against human PC3 cells at 50 uM after 48 hrs by SRB assay. Type of assay: functional. Particulars: PC-3, 48 h, read-out: GI.
In assay [8] the test system is MCF7. The assay can be described thus: Antiproliferative activity against human MCF7 cells at 1 uM after 48 hrs by SRB assay. Conditions: MCF7, 48 h, read-out: GI. Type of assay: functional. The procedure, abridged:
as §1

In assay [9] the test system is MCF7. The assay can be described thus: Antiproliferative activity against human MCF7 cells at 50 uM after 48 hrs by SRB assay. In kind it is functional. Particulars: MCF7, 48 h, read-out: GI.
In assay [10] the target is T1, Epidermal growth factor receptor (Homo sapiens, UniProt P00533). The assay can be described thus: Inhibition of recombinant EGFR (unknown origin) using poly (Glu4, Tyr) as substrate assessed as inhibition at 100 uM after 60 mins by ADP-glo kinase assay. On the technique in general: ADP-Glo first removes unused ATP, then detects ADP through luciferase.
T1 sequence (P00533 whole entry): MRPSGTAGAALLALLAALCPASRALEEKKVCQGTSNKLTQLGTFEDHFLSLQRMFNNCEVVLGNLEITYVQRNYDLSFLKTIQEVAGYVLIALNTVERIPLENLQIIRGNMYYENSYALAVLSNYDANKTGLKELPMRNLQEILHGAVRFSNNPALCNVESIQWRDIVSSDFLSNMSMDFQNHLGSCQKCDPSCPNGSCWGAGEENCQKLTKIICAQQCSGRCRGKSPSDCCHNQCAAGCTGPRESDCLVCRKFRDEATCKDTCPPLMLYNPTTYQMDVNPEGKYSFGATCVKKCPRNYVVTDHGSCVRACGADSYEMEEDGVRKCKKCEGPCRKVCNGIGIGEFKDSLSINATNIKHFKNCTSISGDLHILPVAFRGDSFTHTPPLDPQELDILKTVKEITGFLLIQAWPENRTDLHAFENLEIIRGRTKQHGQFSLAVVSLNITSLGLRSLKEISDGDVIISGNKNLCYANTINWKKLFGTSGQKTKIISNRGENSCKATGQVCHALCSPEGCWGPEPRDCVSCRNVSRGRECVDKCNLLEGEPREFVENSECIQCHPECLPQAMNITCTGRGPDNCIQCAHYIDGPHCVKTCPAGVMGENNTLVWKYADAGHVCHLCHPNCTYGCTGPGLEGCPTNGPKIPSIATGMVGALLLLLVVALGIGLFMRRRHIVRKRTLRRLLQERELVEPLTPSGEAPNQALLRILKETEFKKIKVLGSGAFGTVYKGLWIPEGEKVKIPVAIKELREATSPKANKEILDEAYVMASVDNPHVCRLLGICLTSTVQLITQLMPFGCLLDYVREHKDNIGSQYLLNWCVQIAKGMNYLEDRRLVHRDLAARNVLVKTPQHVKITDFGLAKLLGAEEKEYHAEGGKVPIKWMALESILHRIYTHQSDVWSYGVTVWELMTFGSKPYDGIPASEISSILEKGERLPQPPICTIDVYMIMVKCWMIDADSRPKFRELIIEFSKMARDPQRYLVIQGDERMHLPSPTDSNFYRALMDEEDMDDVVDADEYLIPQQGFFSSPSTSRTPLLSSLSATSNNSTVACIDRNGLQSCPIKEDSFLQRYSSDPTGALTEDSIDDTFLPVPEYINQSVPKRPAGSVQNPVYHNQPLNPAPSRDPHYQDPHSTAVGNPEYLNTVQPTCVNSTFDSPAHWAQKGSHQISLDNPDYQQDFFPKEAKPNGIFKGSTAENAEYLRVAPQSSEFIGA
Assay [11] addresses T1, Epidermal growth factor receptor. As to the kind of experiment: Inhibition of recombinant EGFR (unknown origin) using poly (Glu4, Tyr) as substrate assessed as inhibition at 30 uM after 60 mins by ADP-glo kinase assay.
The target is the same in assay [12]. As to the kind of experiment: Inhibition of recombinant EGFR (unknown origin) using poly (Glu4, Tyr) as substrate after 60 mins by ADP-glo kinase assay. The procedure, abridged: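 ADP-Glo luminescent assay. Each reaction held 30 ng recombinant EGFR, 5 µM ATP and 0.2 µg/µl poly(Glu4,Tyr) in tyrosine kinase buffer with a compound dilution; 60 min at ambient temperature. Stopped with ADP-Glo reagent (40 min), then kinase detection reagent, luminescence read after 30 min. Blank (no enzyme) subtracted; activity expressed as % of the 0 µM reaction. Dilutions run in duplicate.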

Assay [13] shares this target. As to the kind of experiment: Inhibition of recombinant EGFR (unknown origin) using poly (Glu4, Tyr) as substrate assessed as inhibition at 1 uM after 60 mins by ADP-glo kinase assay.
The target is the same in assay [14]. As to the kind of experiment: Inhibition of recombinant EGFR (unknown origin) using poly (Glu4, Tyr) as substrate assessed as inhibition at 10 uM after 60 mins by ADP-glo kinase assay.

Structures are written as SMILES. Calls of active or inactive are those of the source. No cut-off for these calls is given here.

With `O=c1[nH]cc(F)c(=O)[nH]1` [FLUOROURACIL], the inhibition of growth at 50 µM in the assay with HCT-116 [1] is 58%. Moreover, in the assay on HCT-116 [2], the inhibition of growth at 20 µM was found to be 58%.
Consider `CC(=O)O[C@H]1C(=O)[C@@]2(C)[C@H]([C@H](OC(=O)c3ccccc3)[C@]3(O)C[C@H](OC(=O)[C@H](O)[C@@H](NC(=O)c4ccccc4)c4ccccc4)C(C)=C1C3(C)C)[C@]1(OC(C)=O)CO[C@@H]1C[C@@H]2O` [PACLITAXEL], for which the inhibition of growth at 50 µM is 78% in the assay on A549 [3] and 72% in the assay with PC-3 [7]. Also, in the assay with MCF7 [4], the result was Active. Also, the inhibition of growth at 1 µM stood at 72% in the assay with PC-3 [5] and 78% in the assay with A549 [6].
In the case of `COc1cccc2c1C(=O)c1c(O)c3c(c(O)c1C2=O)C[C@@](O)(C(=O)CO)C[C@@H]3O[C@H]1C[C@H](N)[C@H](O)[C@H](C)O1` [DOXORUBICIN], the inhibition of growth at 1 µM in the assay with MCF7 [8] stood at 62%. Besides, the inhibition of growth at 50 µM in the assay with MCF7 [9] was found to be 62%.
On to `CCCCOC(=O)c1c(-c2ccccc2)nn2ccccc12`, for which the inhibition in [10] turned out to be 72%; in assay [11], 51%; in assay [13], 16%; in assay [14], 37%. The IC50 in assay [12] is 23.7 µM.

The term inhibition denotes the relative decrease from the control value, in per cent. The term IC50 denotes the midpoint of a concentration-inhibition curve.
